# Bioassay records as filed in PubChem.
# This is a sample that favours compounds with a hit; in the whole collection about 3% have one here.
# Apaf-1 inh = blocks human Apaf-1 apoptosome activity | reconstituted apoptosome caspase-3 activity, DEVD-Rh110 fluorescence | inhibition, % at 20 µM | actives 0.71% (n = 330,000); active = inhibition of at least 40% at 20 µM;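 note: plate controls were DMSO wells for no effect and DEVD-CHO caspase inhibitor wells for full effect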
#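 Material: biochemical Apaf-1 apoptosome reconstitution. Medium: Hepes buffer, pH 7.5. Also added: cytochrome c activation, bis-DEVD rhodamine 110 substrate. Timing: 30 min compound preincubation, 50 min activation, room temperature. Measured by: rhodamine 110 fluorescence at Ex 480/Em 540 nm.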
# MEKK3 PB1 HTS = raises or lowers MEK5 binding to the human MEKK3 PB1 domain. Q99759. binding response (% of control), % at 10 µM. AID 1529. actives 1.4% (n = 290,000). bead-based flow cytometry, Alexa488-MEK5 binding to MEKK3; actives lie on both sides; 0 = blocked by unlabeled MEK5, 100 = vehicle;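 active = binding response more than 3 SD above or below the average of its plate-row segment, actives on both sides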;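 note: Alexa488 bead fluorescence after subtracting the streptavidin-only scavenger bead signal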
# Target sequence (Q99759 whole entry, looked up, the tested form may be a part): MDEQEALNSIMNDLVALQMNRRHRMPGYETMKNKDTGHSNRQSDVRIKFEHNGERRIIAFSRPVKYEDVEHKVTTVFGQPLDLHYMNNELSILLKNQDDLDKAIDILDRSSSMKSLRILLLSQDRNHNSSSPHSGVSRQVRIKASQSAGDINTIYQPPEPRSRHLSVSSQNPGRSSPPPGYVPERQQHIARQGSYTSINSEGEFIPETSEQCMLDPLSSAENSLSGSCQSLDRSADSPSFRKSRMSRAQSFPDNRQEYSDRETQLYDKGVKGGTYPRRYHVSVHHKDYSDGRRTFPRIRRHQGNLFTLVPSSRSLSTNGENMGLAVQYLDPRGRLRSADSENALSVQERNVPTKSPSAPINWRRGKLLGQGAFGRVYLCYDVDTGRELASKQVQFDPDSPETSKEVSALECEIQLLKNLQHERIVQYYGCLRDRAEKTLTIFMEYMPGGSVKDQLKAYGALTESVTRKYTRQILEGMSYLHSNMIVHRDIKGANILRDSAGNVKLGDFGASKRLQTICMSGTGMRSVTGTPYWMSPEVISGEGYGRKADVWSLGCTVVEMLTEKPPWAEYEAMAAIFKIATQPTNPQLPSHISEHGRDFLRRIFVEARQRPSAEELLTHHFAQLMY
# MEKK2 WT-MEK5 = raises or lowers MEK5 binding to wildtype human MEKK2 PB1 domain; Q9Y2U5; bead flow cytometry, Alexa488-MEK5 binding to MEKK2 WT; actives lie on both sides; binding response (% of control), % at 10 µM; actives 1.1% (n = 290,000); in the data active = binding response below about 67% or above about 130%
# MEKK2 mut-MEK5 = signal of MEK5 binding to mutant human MEKK2 PB1 domain; actives 0.35% (n = 290,000); percent response, % at 10 µM; AID 1530; bead flow cytometry, Alexa488-MEK5 binding to MEKK2 mutant; in the data active = percent response above about 24%, passing the limit was not always enough
# UCH37 inh = blocks the human deubiquitinase UCH37. purified proteasome/UCH37, Ub-AMC cleavage fluorescence. inhibition, % (test concentration not listed). actives 0.33% (n = 330,000);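 active = mean inhibition over replicate wells above about 20%, limit read from the data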;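 note: 0% = compound-free wells with enzyme and 100% = wells lacking proteasome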
#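 Material: Human UCH37 enzyme supplied as purified proteasome complex | Schedule: 30 min preincubation with enzyme, 25 min cleavage at room temperature | Detection: AMC fluorescence 355/460 nm | Measure: % inhibition of Ub-AMC cleavage fluorescence | Controls: Wells without proteasome as full block, compound-free enzyme plus substrate as uninhibited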
# UBC13 polyUb = inhibitors of human UBC13 polyubiquitin chain formation | P61088 | TR-FRET | inhibition, % at 20 µM | actives 0.47% (n = 330,000) | AID 485273; in the data active = inhibition above about 45%, passing the limit was not always enough
# * hit, by the source's call; nt = no result given; ! = a repeat was not active; [ ] = remark or other dose.
SMILES,Apaf-1 inh,MEKK3 PB1 HTS,MEKK2 WT-MEK5,MEKK2 mut-MEK5,UCH37 inh,UBC13 polyUb
CC(C)NC1=C(Cl)C(=O)c2ccccc2C1=O,63*,102,100,3,10,-368
Cc1ccc(-c2cc(C(=O)NCCCN3CCCC3)c3ccccc3n2)cc1C,24,103,141*,11,nt,29
Cc1cc(NCc2ccccc2)nc2ccccc12,8,99,106,3,-1,13
NS(=O)(=O)c1ccc(CCNc2ccnc3cc(Cl)ccc23)cc1,-1,99,102,5,-6,4
CS(=O)(=O)N1N=C(c2cccs2)CC1c1ccccc1 (centres undefined),-5,95,0.0*,12,4,3
O=C(CCn1nc(-c2ccc(Cl)cc2)ccc1=O)N1CCOCC1,-5,110,111,15,3,5
Cc1[nH]c2ccc(C(=O)NCCN3CCCCCC3)cc2c1C,12,102,135*,20,3,17
CNC(=O)c1c(NC(=O)c2cccc(C)c2)sc2c1CCC2,15,101,105,0,-37,-3
O=C(Cc1cccc([N+](=O)[O-])c1)Nc1ccc(C(=O)N2CCOCC2)cc1,3,nt,nt,nt,29*,3
Cc1ccc(-c2ccc(C=N/N=C3/NC(=O)C(CC(=O)O)S3)o2)c([N+](=O)[O-])c1 (centres undefined),nt,nt,nt,nt,25*,nt
CC(=O)c1ccc(NC(=S)Nc2cccc3cnccc23)cc1,96*,105,101,-4,3,-58
CC(NC(=O)c1ccc(F)cc1)C(c1cccs1)N1CCN(C)CC1 (centres undefined),-12,95,96,-1,4,-5
COc1ccc(CCN(C)C(=O)c2c(C)nn(CC(C)C)c2Cl)cc1OC,16,55*[inhibitor],44*[inhibitor],-39,-2,10
O=C(OCc1ccccc1F)c1cnc(Cl)c(Cl)c1,11,0.0*[inhibitor],-10*[inhibitor],-26,5,-1
CC(C)Cn1c(N)c(C(=O)COC(=O)c2cccc(F)c2)c(=O)n(C)c1=O,nt,73,89,-3,0,nt
CCN(CC)c1ccc2cc(C(N)=O)c(=NNC(=O)c3ccncc3)oc2c1,nt,nt,nt,nt,22*,nt
COC(=O)c1cn(Cc2ccc(C(F)(F)F)cc2)cc(F)c1=O,-11,108,108,11,2,5
Cc1ccc(-c2noc(CCC(=O)N3CCN(c4cccc(C(F)(F)F)c4)CC3)n2)cc1,42*,107,111,15,7,-8
COc1ccc(-c2nnn(-c3ccc(Cl)cc3Cl)c2N)cc1,-5,95,101,1,4,1
COc1cc(S(=O)(=O)n2cnc(C)c2)ccc1Cl,2,99,85,-9,2,2
CCOc1ccc(C(Nc2ccc(C)cc2)P2(=O)OCCC(C)O2)cc1 (centres undefined),-1,94,94,-3,30*,-2
Cc1ccc(/C(O)=C2/C(=O)C(=O)N(CCN3CCOCC3)C2c2cccs2)cc1 (centres undefined),-7,nt,nt,nt,24*,-9
Cc1ccc(S(=O)(=O)c2ccccc2)cc1S(=O)(=O)N1CCOCC1,4,105,92,2,1,-9
O=C(N/N=C/c1ccncc1)c1cccc(NC(=O)c2ccc(Cl)cc2)c1,-24,54*[inhibitor],66,-3,nt,2
CC1=C(Nc2ccc(C(=O)O)cc2)C(=O)c2ccccc2C1=O,18,104,104,1,8,-65
SMILES,Apaf-1 inh,MEKK3 PB1 HTS,MEKK2 WT-MEK5,MEKK2 mut-MEK5,UCH37 inh,UBC13 polyUb
COc1cccc(N2CCN(CC(=O)Nc3ccccc3C(=O)NCc3ccccc3)CC2)c1,17,nt,nt,nt,0,11
Cc1cc2cc(CNC(=S)NC3CCCCC3)ccc2[nH]1,0,115,108,-1,0,12
CC1=NN(c2ccc(Cl)c(C(=O)O)c2)C(=O)/C1=C\c1ccc(-c2ccc(C(=O)O)cc2)o1,nt,95,88,-9,-6,nt
O=C(Nc1ccccc1)c1ccc2nc(-c3ccco3)c(-c3ccco3)nc2c1,60*,90,71,-5,-17,-19
CC1CCCN(CCCNC(=O)c2ccc3c(c2)N(Cc2ccccc2F)C(=O)c2ccccc2S3(=O)=O)C1 (centres undefined),14,111,136*,18,nt,13
Cc1onc(-c2ccccc2)c1-c1ccc(S(N)(=O)=O)cc1,2,88,53*!,-6,0,-14
Cc1noc(C(=O)NCc2cccnc2)c1Cl,-2,100,97,-5,2,-3
O=C(O)c1ccc(NN=C2CCCc3ccccc32)cc1,nt,nt,nt,nt,22*,nt
CCCCNC(=S)Nc1ccc([N+](=O)[O-])cc1,-2,115,106,-1,6,-12
C=CCN(c1ccccc1)S(=O)(=O)c1ccc2[nH]cc(C(=O)NCCOC)c(=O)c2c1,6,107,105,8,-1,6
O=C(NNC1CC(=O)N(c2ccc(Cl)cc2)C1=O)c1ccccn1 (centres undefined),-14,93,96,-56,26*,-4
C/C(=N/NS(=O)(=O)c1ccc(Br)cc1)c1ccc(C)o1,6,98,94,1,nt,-13
O=C(NN=Cc1ccc(N2CCCC2)c([N+](=O)[O-])c1)c1cccnc1,nt,nt,nt,nt,21*,nt
COc1cccc(-c2nnc(-c3ccc(C(F)(F)F)cc3)o2)c1,-1,112,96,-2,1,11
CCc1ccc[n+](-c2[nH]c(=O)sc2C=NNC([S-])=Nc2ccccc2)c1,nt,nt,nt,nt,22*,nt
Cn1c(SCC(=O)NCCc2ccccc2)ncc(C(=O)Nc2ccc(F)cc2)c1=O,-2,nt,nt,nt,-61,38
O=C(COc1ccc(Br)cc1)Nc1ccccc1N1CCCC1,-1,107,107,0,28*,7
COc1cc(CNCC(C)C)cc(Br)c1OCC(=O)Nc1ccccc1,-7,107,115,5,-1,14
CCCCN(Cc1ccccc1)c1ncnc2nc[nH]c12,12,110,117,13,3,47*
CCC(C)Nc1nc(-c2c[nH]c3ccccc23)cs1 (centres undefined),30,78*[inhibitor],-19*,8,nt,-20
CCOC(=O)/C(=N/Nc1ccc(Cl)cc1)Sc1nnnn1-c1ccc(C)cc1,9,100,102,-1,nt,-1
CCCN(C(=O)Cc1nc(N)n[nH]1)C1(C(=O)Nc2ccccc2C)CCCCC1,-4,99,101,1,25*,-6
